# Assay results reported in ChEMBL document CHEMBL4376814, “Novel cyclin-dependent kinase 9 (CDK9) inhibitor with suppression of cancer stemness activity against non-small-cell lung cancer” (Eur J Med Chem, 2019).
# Active and inactive are the calls of the source. The calls are words filed in the database; no cut-off is given here.
# Tests used:
# [1] = biological target: [Pyruvate dehydrogenase (acetyl-transferring)] kinase isozyme 2, mitochondrial (Homo sapiens) (UniProt Q15119); experiment: Inhibition of human PDHK2 at 1 uM by radiometric method relative to control
# Outline: (§1)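 Percent inhibition of kinase activity at a single compound concentration, measured by the outsourced Eurofins KinaseProfiler panel. Values are the mean of two independent experiments.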
# [2] = biological target: Phosphatidylinositol 5-phosphate 4-kinase type-2 alpha (Homo sapiens) (UniProt P48426); experiment: Inhibition of recombinant full-length human PIP4K2alpha at 1 uM using phosphatidylinositol 5-phosphate as substrate measured after 40 mins by HTRF assay relative to control
# Phosphatidylinositol 5-phosphate 4-kinase type-2 alpha (Homo sapiens), sequence (P48426 whole entry): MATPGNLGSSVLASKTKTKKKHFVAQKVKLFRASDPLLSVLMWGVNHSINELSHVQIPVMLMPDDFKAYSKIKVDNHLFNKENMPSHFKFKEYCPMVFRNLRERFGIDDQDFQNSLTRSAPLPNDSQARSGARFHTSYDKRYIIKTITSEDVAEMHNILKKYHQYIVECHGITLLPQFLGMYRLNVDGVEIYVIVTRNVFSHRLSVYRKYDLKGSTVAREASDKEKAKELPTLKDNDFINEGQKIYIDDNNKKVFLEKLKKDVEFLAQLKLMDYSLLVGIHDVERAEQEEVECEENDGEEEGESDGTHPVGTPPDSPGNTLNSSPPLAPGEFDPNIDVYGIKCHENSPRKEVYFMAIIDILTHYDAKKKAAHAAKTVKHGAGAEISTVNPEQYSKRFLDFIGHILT
# [3] = species on record: Homo sapiens; experiment: Inhibition of recombinant human MARK1 V16E/T20S double mutant (2 to end residues) at 1 uM using KKKVSRSGLYRSPSMPENLNRPR as substrate measured after 40 mins in presence of [gamma33P]ATP by scintillation counting method relative to control
# [4] = biological target: Phosphorylase b kinase gamma catalytic chain, skeletal muscle/heart isoform (Homo sapiens) (UniProt Q16816); experiment: Inhibition of recombinant full-length human PhKgamma1 at 1 uM using KKLNRTLSFAEPG as substrate measured after 120 mins in presence of [gamma33P]ATP by scintillation counting method relative to control
# Phosphorylase b kinase gamma catalytic chain, skeletal muscle/heart isoform (Homo sapiens), sequence (Q16816 whole entry, looked up, canonical isoform): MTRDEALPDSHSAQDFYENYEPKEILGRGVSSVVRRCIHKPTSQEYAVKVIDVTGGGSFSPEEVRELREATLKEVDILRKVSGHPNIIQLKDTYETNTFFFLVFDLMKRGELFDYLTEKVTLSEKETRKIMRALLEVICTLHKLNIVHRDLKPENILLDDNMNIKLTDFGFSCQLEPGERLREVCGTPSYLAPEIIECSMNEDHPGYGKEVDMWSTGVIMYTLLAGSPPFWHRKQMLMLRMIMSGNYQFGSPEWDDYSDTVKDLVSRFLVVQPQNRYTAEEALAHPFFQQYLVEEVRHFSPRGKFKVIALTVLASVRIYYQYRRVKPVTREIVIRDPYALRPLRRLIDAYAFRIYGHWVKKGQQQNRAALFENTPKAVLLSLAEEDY
# [5] = test system: Tyrosine-protein kinase ABL1 (Homo sapiens), P00519 [Y253F]; experiment: Inhibition of recombinant human Abl Y253F mutant (27 to end residues) at 1 uM using EAIYAAPFAKKK as substrate measured after 40 mins in presence of [gamma33P]ATP by scintillation counting method relative to control
# [6] = biological target: Cyclin-dependent kinase 9 (Homo sapiens) (UniProt P50750); settings: A549, 0.25 uM
# [7] = test system: A549; experiment: Downregulation of SOX2 in human A549 cells at 0.25 to 1 uM by Western blot analysis; assay type: functional, cell-based
# [8] = biological target: Serine/threonine-protein kinase Nek1 (Homo sapiens) (UniProt Q96PY6); experiment: Inhibition of recombinant human NEK1 (1 to 505 residues) at 1 uM using RLGRDKYKTLRQIRQ as substrate measured after 40 mins in presence of [gamma33P]ATP by scintillation counting method relative to control
# Serine/threonine-protein kinase Nek1 (Homo sapiens), sequence (Q96PY6 whole entry, the tested form may be a part): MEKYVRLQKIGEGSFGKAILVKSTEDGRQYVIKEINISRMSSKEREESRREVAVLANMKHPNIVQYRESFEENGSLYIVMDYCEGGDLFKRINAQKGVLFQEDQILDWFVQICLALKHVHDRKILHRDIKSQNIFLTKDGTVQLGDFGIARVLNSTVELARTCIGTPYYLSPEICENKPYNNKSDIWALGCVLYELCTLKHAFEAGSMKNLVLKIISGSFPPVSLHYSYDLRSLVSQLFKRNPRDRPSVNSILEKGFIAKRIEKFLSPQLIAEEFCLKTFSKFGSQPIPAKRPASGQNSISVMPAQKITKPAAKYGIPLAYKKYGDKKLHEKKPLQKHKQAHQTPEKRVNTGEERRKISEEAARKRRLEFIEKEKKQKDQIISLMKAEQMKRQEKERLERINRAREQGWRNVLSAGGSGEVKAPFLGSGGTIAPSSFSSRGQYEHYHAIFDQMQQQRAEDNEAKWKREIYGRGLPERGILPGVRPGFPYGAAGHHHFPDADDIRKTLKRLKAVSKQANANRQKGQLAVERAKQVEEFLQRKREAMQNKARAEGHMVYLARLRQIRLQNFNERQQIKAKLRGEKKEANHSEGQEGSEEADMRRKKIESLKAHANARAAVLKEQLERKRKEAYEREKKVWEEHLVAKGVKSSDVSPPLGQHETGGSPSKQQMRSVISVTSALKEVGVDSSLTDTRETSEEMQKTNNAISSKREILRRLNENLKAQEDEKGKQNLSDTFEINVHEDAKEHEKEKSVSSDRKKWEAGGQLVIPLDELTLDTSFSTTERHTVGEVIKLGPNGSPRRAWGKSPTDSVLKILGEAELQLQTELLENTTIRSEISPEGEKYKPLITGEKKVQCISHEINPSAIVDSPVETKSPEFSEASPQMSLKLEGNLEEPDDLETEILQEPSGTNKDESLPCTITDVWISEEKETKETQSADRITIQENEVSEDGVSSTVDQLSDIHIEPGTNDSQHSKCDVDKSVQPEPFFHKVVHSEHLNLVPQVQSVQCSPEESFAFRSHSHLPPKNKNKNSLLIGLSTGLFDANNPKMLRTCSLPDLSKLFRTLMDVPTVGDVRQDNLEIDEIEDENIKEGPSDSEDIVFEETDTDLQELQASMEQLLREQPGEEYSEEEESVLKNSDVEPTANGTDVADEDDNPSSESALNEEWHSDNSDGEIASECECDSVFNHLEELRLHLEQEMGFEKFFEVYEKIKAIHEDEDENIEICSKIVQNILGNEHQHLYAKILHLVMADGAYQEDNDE
# [9] = biological target: Platelet-derived growth factor receptor beta (Homo sapiens) (UniProt P09619); experiment: Inhibition of recombinant human PDGFRbeta (557 to end residues) at 1 uM using poly[Glu:Tyr] (4:1) as substrate measured after 40 mins in presence of [gamma33P]ATP by scintillation counting method relative to control
# Platelet-derived growth factor receptor beta (Homo sapiens), sequence (P09619 whole entry): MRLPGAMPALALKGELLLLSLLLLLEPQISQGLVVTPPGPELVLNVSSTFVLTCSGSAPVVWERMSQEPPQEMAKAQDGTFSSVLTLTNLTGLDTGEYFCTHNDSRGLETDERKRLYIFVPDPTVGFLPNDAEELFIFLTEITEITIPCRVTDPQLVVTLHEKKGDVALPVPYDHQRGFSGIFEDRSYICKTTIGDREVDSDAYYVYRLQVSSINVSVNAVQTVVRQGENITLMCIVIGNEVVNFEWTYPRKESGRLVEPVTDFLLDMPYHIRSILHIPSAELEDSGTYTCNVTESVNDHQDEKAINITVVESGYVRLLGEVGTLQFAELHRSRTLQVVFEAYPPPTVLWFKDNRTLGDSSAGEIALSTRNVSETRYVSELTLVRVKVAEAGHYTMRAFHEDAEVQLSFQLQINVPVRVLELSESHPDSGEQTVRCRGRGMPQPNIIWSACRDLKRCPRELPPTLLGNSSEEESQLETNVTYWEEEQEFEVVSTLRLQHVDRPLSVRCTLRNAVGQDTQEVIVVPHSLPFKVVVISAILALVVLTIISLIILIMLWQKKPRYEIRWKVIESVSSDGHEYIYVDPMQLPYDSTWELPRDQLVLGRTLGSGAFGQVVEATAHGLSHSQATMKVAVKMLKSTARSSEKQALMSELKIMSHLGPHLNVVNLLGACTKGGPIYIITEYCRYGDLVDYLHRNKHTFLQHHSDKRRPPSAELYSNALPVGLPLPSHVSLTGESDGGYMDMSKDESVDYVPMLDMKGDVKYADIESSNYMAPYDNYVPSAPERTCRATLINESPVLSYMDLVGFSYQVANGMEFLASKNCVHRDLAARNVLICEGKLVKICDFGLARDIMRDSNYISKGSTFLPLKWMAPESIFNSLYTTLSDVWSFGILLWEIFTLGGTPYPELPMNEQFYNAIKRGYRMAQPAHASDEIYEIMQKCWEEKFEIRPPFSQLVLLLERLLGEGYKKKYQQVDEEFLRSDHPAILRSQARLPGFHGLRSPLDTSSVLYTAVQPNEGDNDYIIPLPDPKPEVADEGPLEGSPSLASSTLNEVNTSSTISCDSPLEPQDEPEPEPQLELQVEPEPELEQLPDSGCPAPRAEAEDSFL
# [10] = test system: NCI-H1299; experiment: Antiproliferative activity against human H1299 cells assessed as inhibition of cell viability at 1 uM after 72 hrs by CCK-8 assay relative to control; assay type: functional; settings: NCI-H1299, 72 h
# Outline: (§2)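 Single-concentration viability screen using CCK-8. Cells were seeded at 3000/well and treated for 72 h. A450 read after 1-4 h with reagent. Percent inhibition calculated against untreated control and blank wells as (Ac−As)/(Ac−Ab)×100%.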
# [11] = test system: HepG2; experiment: Antiproliferative activity against human HepG2 cells assessed as inhibition of cell viability at 10 uM after 72 hrs by CCK-8 assay relative to control; assay type: functional; settings: HepG2, 72 h; outline: as §2
# [12] = test system: A549; experiment: Induction of apoptosis in human A549 cells assessed as necrotic cells at 0.25 uM after 48 hrs by AnnexinV-FITC/PI staining-based flow cytometric analysis (reference value: 0.664%); assay type: functional
# [13] = test system: NCI-H1299; experiment: Antitumour activity against human H1299 cells xenografted in Balb/c mouse assessed as inhibition of Rb phosphorylation at Ser 780 residue at 20 to 80 mg/kg, po administered for 3 weeks by […] based light microscopic analysis; assay type: functional, organism-based
# Outline: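 Tumours came from the H1299 oral-dosing xenograft run for 3 weeks. Formalin-fixed, paraffin-embedded 5-µm sections were deparaffinized and rehydrated. Primary antibodies (CDK9, cyclin T1, p-Rb Ser780, RNAPII CTD Ser5, Oct4) used at 1:100 overnight at 4 °C. Biotinylated secondary for 1 h at room temperature, then ABC-peroxidase/DAB, hematoxylin counterstain and light microscopy.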
# [14] = biological target: Phosphatidylinositol 4-phosphate 5-kinase type-1 alpha (Homo sapiens) (UniProt Q99755); experiment: Inhibition of recombinant full-length human PIP5K1alpha at 1 uM using phosphatidylinositol 4-phosphate as substrate measured after 40 mins by HTRF assay relative to control
# [15] = biological target: Transient receptor potential cation channel subfamily M member 7 (Homo sapiens) (UniProt Q96QT4); experiment: Inhibition of recombinant human CHAK1 (1180 to end residues) at 1 uM using myelin basic protein as substrate measured after 40 mins in presence of [gamma33P]ATP by scintillation counting method relative to control
# [16] = test system: Serine/threonine-protein kinase B-raf (Homo sapiens), P15056 [V600E]; experiment: Inhibition of recombinant human BRAF V599E mutant (416 to end residues) at 1 uM using myelin basic protein as substrate measured after 40 mins in presence of [gamma33P]ATP by scintillation counting method relative to control
# Serine/threonine-protein kinase B-raf (Homo sapiens), P15056 [V600E], sequence (P15056 whole entry V600E): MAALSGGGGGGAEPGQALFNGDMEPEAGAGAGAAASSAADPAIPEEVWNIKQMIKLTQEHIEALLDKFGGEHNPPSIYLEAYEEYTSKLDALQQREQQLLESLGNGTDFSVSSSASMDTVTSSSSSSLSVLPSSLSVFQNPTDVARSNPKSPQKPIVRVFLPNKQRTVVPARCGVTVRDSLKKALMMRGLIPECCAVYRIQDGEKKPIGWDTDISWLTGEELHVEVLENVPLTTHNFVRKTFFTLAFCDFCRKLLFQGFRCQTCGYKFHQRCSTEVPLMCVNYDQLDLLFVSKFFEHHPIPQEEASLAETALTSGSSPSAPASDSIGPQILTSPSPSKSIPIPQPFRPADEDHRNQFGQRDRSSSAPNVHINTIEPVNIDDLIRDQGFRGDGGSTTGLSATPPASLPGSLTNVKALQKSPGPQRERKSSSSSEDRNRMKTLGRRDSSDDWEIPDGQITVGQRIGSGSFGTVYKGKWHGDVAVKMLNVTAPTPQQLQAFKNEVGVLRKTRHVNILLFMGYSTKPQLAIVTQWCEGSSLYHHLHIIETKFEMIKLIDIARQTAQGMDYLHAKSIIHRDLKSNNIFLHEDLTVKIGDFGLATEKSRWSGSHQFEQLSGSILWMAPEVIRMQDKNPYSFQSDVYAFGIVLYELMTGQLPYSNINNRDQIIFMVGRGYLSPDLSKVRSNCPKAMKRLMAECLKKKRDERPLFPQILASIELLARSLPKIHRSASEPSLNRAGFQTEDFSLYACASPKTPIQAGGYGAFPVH
# [17] = biological target: Ephrin type-A receptor 1 (Homo sapiens) (UniProt P21709); experiment: Inhibition of recombinant human EphA1 (568 to end residues) at 1 uM using KKKSPGEYVNIEF as substrate measured after 40 mins in presence of [gamma33P]ATP by scintillation counting method relative to control
# [18] = test system: HCC827; experiment: Antiproliferative activity against human HCC827 cells assessed as inhibition of cell viability after 72 hrs by CCK-8 assay; assay type: functional, cell-based; settings: HCC827, 72 h
# Outline: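 Cells kept at 37 °C, 5% CO2 in DMEM or RPMI-1640 with 10% FBS and 1% penicillin/streptomycin, then seeded at 3000 cells/well (adherent) or 10,000 cells/well (suspension). Exposed to a range of concentrations for 72 h. CCK-8 added for 1-4 h before reading A450. […] Three independent experiments.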
# [19] = biological target: Dual specificity mitogen-activated protein kinase kinase 6 (Homo sapiens) (UniProt P52564); experiment: Inhibition of recombinant human MKK6 (4 to end residues) at 1 uM using unactive SAPK2a as substrate measured after 40 mins in presence of [gamma33P]ATP by scintillation counting method relative to control
# Dual specificity mitogen-activated protein kinase kinase 6 (Homo sapiens), sequence (P52564 whole entry, the tested form may be a part): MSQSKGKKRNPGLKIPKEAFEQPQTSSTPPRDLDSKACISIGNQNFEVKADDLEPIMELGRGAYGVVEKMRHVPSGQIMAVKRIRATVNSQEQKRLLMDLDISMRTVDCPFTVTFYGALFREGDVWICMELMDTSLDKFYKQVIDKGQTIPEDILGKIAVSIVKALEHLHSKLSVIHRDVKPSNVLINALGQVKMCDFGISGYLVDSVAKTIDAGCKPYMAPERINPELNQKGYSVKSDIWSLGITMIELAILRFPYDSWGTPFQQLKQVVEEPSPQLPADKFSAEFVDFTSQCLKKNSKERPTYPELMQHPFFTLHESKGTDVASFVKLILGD
# [20] = species on record: Homo sapiens; experiment: Inhibition of recombinant full-length human PI3K p110alpha/p65alpha (1 to 571 residues) at 1 uM using phosphatidylinositol-4, 5-bisphosphate as substrate measured after 40 mins by HTRF assay relative to control
# Outline: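 Single-point inhibition at 1 µM was measured in the Eurofins KinaseProfiler panel. Values are the mean of two independent experiments.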
# [21] = biological target: Fibroblast growth factor receptor 1 (Homo sapiens) (UniProt P11362); experiment: Inhibition of recombinant human FGFR1 (456 to 765 residues) at 1 uM using KKKSPGEYVNIEFG as substrate measured after 40 mins in presence of [gamma33P]ATP by scintillation counting method relative to control
# Fibroblast growth factor receptor 1 (Homo sapiens), sequence (P11362 22-822 limits assumed): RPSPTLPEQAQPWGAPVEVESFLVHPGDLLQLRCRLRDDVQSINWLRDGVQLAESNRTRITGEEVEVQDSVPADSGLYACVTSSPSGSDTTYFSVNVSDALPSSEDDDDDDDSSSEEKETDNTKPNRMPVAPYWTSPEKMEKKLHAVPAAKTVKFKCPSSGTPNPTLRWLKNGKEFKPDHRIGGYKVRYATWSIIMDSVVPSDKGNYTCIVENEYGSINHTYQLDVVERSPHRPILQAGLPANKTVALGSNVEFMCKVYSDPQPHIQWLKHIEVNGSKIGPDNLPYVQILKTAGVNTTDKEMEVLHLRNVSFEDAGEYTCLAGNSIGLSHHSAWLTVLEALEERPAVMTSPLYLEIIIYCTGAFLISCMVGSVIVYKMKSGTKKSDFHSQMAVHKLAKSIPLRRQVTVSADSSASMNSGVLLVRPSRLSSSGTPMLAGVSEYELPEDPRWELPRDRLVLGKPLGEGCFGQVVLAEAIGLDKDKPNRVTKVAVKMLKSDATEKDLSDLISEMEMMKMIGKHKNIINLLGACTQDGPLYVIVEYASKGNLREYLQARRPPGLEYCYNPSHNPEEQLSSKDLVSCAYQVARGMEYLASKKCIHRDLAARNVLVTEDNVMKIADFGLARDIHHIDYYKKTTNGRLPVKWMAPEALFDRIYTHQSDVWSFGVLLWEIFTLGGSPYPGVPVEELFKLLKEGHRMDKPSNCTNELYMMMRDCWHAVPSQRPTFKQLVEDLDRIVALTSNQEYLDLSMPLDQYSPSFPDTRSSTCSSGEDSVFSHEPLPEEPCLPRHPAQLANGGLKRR
# [22] = biological target: Casein kinase 2 (Homo sapiens) (UniProt P67870+P68400+P19784+Q8NEV1); experiment: Inhibition of human CK2 at 1 uM relative to control; assay type: protein assay; outline: as §1
structure (smiles),measurement,setting,value
CN(C)C(=O)c1cc2cnc(Nc3ccc(NC(=O)CCCCCCCN=C=S)cc3)nc2n1C1CCCC1,inhibition,[1],-10%
same,inhibition,[2],0%
same,inhibition,[3],59%
same,inhibition,[4],71%
same,inhibition,[5],53%
same,inhibition,[6],Active
same,Activity,[7],Active
same,inhibition,[8],69%
same,inhibition,[9],2%
same,inhibition at 1 µM,[10],87.4%
same,inhibition at 10 µM,[11],76%
same,Activity,[12],5.83%
same,Activity,[13],Active
same,inhibition,[14],30%
same,inhibition,[15],16%
same,inhibition,[16],31%
same,inhibition,[17],44%
same,IC50,[18],1070 nM
same,inhibition,[19],30%
same,inhibition,[20],1%
same,inhibition,[21],72%
same,inhibition,[22],4%
